From ChEMBL document CHEMBL3108700, “Designing anti-inflammatory drugs from parasitic worms: a synthetic small molecule analogue of the Acanthocheilonema viteae product ES-62 prevents development of collagen-induced arthritis” (J Med Chem, 2013)
Activity calls are given as the source filed them. No rule for the calls is given here.

Legend:
[1] = biological target: T1, Toll-like receptor 9 (Mus musculus) (UniProt Q9EQU3); assay: Inhibition of TLR9 in BALB/c mouse BMDM assessed as downregulation of CpG-stimulated IL-6 level at 5 ug/ml preincubated for 18 hrs followed by CpG challenge measured after 24 hrs by ELISA relative to control
T1 sequence (whole entry): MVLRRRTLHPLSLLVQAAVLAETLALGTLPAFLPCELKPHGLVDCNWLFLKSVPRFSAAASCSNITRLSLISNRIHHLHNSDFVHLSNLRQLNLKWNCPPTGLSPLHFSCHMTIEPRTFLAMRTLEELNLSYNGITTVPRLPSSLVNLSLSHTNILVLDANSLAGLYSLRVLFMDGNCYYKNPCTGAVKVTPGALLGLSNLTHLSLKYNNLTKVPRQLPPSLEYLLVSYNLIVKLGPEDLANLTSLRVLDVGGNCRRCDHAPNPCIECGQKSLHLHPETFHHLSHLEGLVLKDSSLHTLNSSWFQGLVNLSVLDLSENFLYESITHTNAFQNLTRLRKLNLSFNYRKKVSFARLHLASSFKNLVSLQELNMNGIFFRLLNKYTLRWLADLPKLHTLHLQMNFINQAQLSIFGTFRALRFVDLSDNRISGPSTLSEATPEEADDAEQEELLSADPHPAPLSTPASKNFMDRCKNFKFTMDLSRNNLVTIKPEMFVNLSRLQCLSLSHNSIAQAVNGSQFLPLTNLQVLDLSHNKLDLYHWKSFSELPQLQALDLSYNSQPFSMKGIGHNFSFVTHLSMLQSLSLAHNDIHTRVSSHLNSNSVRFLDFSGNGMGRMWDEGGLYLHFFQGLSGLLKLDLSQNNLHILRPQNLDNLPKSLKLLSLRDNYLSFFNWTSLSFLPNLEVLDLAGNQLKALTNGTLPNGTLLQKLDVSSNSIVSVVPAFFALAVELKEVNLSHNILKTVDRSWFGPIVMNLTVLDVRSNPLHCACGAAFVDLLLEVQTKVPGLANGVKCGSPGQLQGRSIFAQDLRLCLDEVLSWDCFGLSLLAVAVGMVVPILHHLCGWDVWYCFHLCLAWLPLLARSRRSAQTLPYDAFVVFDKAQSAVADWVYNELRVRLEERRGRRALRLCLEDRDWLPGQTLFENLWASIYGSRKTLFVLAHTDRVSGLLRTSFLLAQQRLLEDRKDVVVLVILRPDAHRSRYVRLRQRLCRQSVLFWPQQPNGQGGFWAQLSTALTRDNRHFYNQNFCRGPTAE
How it was run: (§1)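 BALB/c male bone marrow macrophages were differentiated 7 days with L929 supernatant (≥99% CD11b+/F4/80+). Cells were plated at 2 × 10^5/well in triplicate, rested overnight, and given compounds at 5 μg/mL for 18 h. They were then stimulated with 100 ng/mL S. minnesota LPS, 10 ng/mL Pam3CSK4 (BLP) or 0.01 μM CpG for 24 h. Supernatant IL-12p40 and IL-6 were measured by ELISA (sensitivity 16 pg/mL).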

[2] = biological target: T2, Toll-like receptor 4 (Mus musculus) (UniProt Q9QUK6); assay: Inhibition of TLR4 in BALB/c mouse BMDM assessed as downregulation of LPS-stimulated IL-6 level at 5 ug/ml preincubated for 18 hrs followed by LPS challenge measured after 24 hrs by ELISA relative to control; how it was run: as §1
T2 sequence (whole entry): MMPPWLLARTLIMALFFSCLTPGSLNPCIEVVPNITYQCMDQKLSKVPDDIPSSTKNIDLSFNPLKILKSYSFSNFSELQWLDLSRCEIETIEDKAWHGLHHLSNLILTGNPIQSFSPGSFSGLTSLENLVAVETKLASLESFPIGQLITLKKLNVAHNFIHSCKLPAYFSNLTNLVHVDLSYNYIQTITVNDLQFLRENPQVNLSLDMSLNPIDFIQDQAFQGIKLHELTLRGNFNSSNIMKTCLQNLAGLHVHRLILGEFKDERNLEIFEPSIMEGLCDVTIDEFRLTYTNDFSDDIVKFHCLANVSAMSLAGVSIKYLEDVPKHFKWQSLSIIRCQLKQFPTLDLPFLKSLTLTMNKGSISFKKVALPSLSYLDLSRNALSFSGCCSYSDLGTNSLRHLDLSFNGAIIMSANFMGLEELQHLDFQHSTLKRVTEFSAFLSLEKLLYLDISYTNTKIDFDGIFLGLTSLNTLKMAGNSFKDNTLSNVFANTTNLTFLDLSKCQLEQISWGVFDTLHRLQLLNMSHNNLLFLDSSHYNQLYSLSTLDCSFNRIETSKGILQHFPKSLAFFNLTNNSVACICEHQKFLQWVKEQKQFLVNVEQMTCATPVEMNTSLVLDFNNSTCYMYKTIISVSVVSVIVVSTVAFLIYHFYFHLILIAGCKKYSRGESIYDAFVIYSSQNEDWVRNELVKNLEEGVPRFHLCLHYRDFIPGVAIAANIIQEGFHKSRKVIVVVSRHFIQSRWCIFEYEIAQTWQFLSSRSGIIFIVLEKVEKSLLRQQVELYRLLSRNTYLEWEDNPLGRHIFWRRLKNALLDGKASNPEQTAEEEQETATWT

TLR2/TLR6 (Mus musculus) [3] = biological target: T3, TLR2/TLR6 (Mus musculus) (UniProt Q9QUN7+Q9EPW9); assay: Inhibition of TLR2/6 in BALB/c mouse BMDM assessed as downregulation of BLP-stimulated IL-12p40 level at 5 ug/ml preincubated for 18 hrs followed by BLP challenge measured after 24 hrs by ELISA relative to control; type: protein-complex assay; how it was run: as §1
[4] = biological target: T2, Toll-like receptor 4 (Mus musculus); assay: Inhibition of TLR4 in BALB/c mouse BMDM assessed as downregulation of LPS-stimulated IL-12p40 level at 5 ug/ml preincubated for 18 hrs followed by LPS challenge measured after 24 hrs by ELISA relative to control; how it was run: as §1
[5] = biological target: T1, Toll-like receptor 9 (Mus musculus); assay: Inhibition of TLR9 in BALB/c mouse BMDM assessed as downregulation of CpG-stimulated IL-12p40 level at 5 ug/ml preincubated for 18 hrs followed by CpG challenge measured after 24 hrs by ELISA relative to control; how it was run: as §1
TLR2/TLR6 (Mus musculus) [6] = biological target: T3, TLR2/TLR6 (Mus musculus); assay: Inhibition of TLR2/6 in BALB/c mouse BMDM assessed as downregulation of BLP-stimulated IL-6 level at 5 ug/ml preincubated for 18 hrs followed by BLP challenge measured after 24 hrs by ELISA relative to control; type: protein-complex assay; how it was run: as §1

Structure (SMILES)	inhibition [1]	inhibition [2]	inhibition (TLR2/TLR6 (Mus musculus) [3])	inhibition [4]	inhibition [5]	inhibition (TLR2/TLR6 (Mus musculus) [6])
CN(C)CCCOP(=O)(O)Oc1ccc(NC(=O)OC(C)(C)C)cc1	inactive	inactive	inactive	inactive	inactive	inactive
O=S(=O)(CCN1CCOCC1)Cc1cccc(F)c1	inactive	inactive	inactive	inactive	inactive	inactive
O=S(=O)(CCNCCCO)c1ccccc1	inactive	inactive	Active	inactive	inactive	inactive
CN(C)CCNS(=O)(=O)Cc1ccc2ccccc2c1	inactive	inactive	inactive	inactive	inactive	inactive
CN(C)CCNS(=O)(=O)Cc1ccc(F)cc1	inactive	inactive	inactive	inactive	inactive	inactive
CN(C)CCCNS(=O)(=O)Cc1ccc(Br)cc1	inactive	inactive	inactive	inactive	inactive	inactive
O=S(=O)(CCN1CCCC1)c1ccccc1	inactive	inactive	Active	inactive	inactive	inactive
C[N+]1(CCS(=O)(=O)Cc2ccc(Br)cc2)CCCC1	inactive	Active	Active	Active	inactive	inactive
O=S(=O)(Cc1ccc(F)cc1)NCCN1CCCC1	inactive	inactive	inactive	inactive	inactive	inactive
O=S(=O)(CCN1CCOCC1)NCc1ccc(Br)cc1	inactive	inactive	inactive	inactive	inactive	inactive
Cc1ccc(CP(=O)(O)OCCCN(C)C)cc1	inactive	inactive	inactive	inactive	inactive	inactive
C[N+](C)(C)CCS(=O)(=O)Cc1ccc(Br)cc1	inactive	inactive	inactive	inactive	inactive	inactive
COc1ccc2c(CS(=O)(=O)NCCN3CCOCC3)cc(=O)oc2c1	inactive	inactive	Active	Active	inactive	inactive
Cc1ccc(CS(=O)(=O)CCC[N+](C)(C)C)cc1	inactive	inactive	inactive	inactive	inactive	inactive
Cc1ccc(CS(=O)(=O)CCN(C)C)cc1	inactive	Active	inactive	Active	inactive	inactive
O=S(=O)(Cc1ccc(Br)cc1)NCCN1CCCC1	inactive	inactive	inactive	inactive	inactive	inactive
CN(C)CCS(=O)(=O)NCc1ccc(F)cc1	inactive	inactive	inactive	inactive	Active	inactive
O=S(=O)(Cc1ccc(F)cc1)NCCN1CCOCC1	inactive	inactive	inactive	inactive	inactive	inactive
O=S(=O)(Cc1ccc2ccccc2c1)NCCN1CCCC1	inactive	inactive	inactive	inactive	inactive	Active
CC[C@H](C)NCCS(=O)(=O)c1ccccc1	inactive	inactive	inactive	inactive	inactive	inactive
CN(C)CCCNS(=O)(=O)Cc1ccc([N+](=O)[O-])cc1	inactive	inactive	inactive	inactive	inactive	Active
O=S(=O)(CCN1CCCC1)Nc1ccccc1	inactive	inactive	inactive	Active	Active	inactive
O=S(=O)(Cc1ccccc1)NCCN1CCCC1	inactive	inactive	inactive	inactive	inactive	inactive
Cc1ccc(CS(=O)(=O)NCCN(C)C)cc1	inactive	inactive	inactive	inactive	inactive	inactive
